Compounds with a hit are over-represented: about 0.94% of the library has one in this group of screens.
UCH37 DUB inh: blocks the human deubiquitinase UCH37; actives 0.33% (n = 330,000); AID 588478; inhibition, % (no concentration beside the values); purified proteasome/UCH37, Ub-AMC cleavage fluorescence;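 active = mean inhibition over replicate wells above about 20%, limit read from the data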;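 note: 0% = compound-free wells with enzyme and 100% = wells lacking proteasome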
Target sequence (Q9Y5K5 whole entry, looked up): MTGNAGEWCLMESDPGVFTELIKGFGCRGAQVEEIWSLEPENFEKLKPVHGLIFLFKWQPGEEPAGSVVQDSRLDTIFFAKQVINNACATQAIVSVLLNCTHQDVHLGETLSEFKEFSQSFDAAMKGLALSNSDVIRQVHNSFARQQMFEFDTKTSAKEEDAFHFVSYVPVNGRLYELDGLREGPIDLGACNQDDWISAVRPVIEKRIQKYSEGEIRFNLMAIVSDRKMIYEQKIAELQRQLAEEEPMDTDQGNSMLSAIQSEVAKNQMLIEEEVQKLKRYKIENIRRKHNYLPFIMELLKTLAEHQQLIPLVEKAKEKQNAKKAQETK
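Assay system: Proteasome-bound UCH37. Buffer or medium: pH 7.4 Tris-HCl (50 mM) with ovalbumin, ATP-MgCl2, DTT. Incubation: 30 min preincubation with enzyme, 25 min cleavage at room temperature. Measured by: fluorescence, ex 355 nm, em 460 nm. Read-out basis: percent inhibition. Control set: wells without proteasome as full block, compound-free enzyme plus substrate as uninhibited.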
PKA-R2B act: activates the human PKA-R2B holoenzyme complex; P22694+P31323; PKA-R2B holoenzyme dissociation, Cy5-IP20 fluorescence polarization; R2B truncated from residue 108, S112A mutant; 0% DMSO only, 100% 113 µM cGMP; activation, % at 11.4 µM; actives 0.079% (n = 340,000);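 active = activation above a cutoff set at the mean over all compounds plus 3 SD, cut at about 18% in these data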;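 note: higher means more holoenzyme dissociation and a rise in polarization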
PKA-R1A activ: activators of PKA-R1A complex. PKA-R1A dissociation, Cy5-IP20 fluorescence polarization; scaled: DMSO 0%, 113 µM cGMP 100%. AID 504707. activation, % at 11.4 µM. actives 0.083% (n = 340,000);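 active = percent activation above the mean of all tested compounds plus 3 SD, cut at about 19% in these data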;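 note: higher means more PKAc released from R1A so a rise in polarization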
aDG glyco up: increases alpha dystroglycan glycosylation; actives 0.22% (n = 360,000); Pro5-aDG cells, alpha-DG glycosylation AlphaScreen (IIH6); 0% Pro5, 100% B10-LARGE cell signal; activation, % at 10 µM;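 active = activation of at least 8% versus controls, or a plate z-score of at least 8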;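 note: Pro5 are CHO cells carrying HIG-tagged alpha-DG that lacks glycosylation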
Fh CTSL1 inh: cathepsin L1 inhibition, PFM18AAP counter-screen | recombinant F. hepatica cathepsin L1, Z-Leu-Arg-MCA fluorescence | inhibition, % at 5.96 µM | actives 0.49% (n = 300,000) | AID 1906;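 active = inhibition above the mean of all tested compounds plus 3 SD, set per screening campaign, cut at about 17% in these data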;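 note: 0% = plate median of test compound wells and 100% = 1 µM Z-Phe-Ala-diazomethylketone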
UCH37 reconfirm: confirmation of human UCH37 deubiquitinating enzyme inhibitors; shares compounds with UCH37 DUB inh; Proteasome-bound UCH37, Ub-AMC cleavage fluorescence; inhibition, % at 20 µM; actives 27% (n = 480); AID 624100;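 active = average inhibition over replicates above about 50%, so the earlier screening hit is confirmed, limit read from the data; inactive = the rest, counted as false positives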;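 note: based on cleavage rate fitted by regression over a 30 min kinetic read; 0% = proteasome plus Ub-AMC and 100% = Ub-AMC without proteasome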
* marks the source's active call; other numbers are inactive results; . = no result shown.

SMILES	UCH37 DUB inh	PKA-R2B act	PKA-R1A activ	aDG glyco up	Fh CTSL1 inh	UCH37 reconfirm
COc1ccc(NC(=O)c2c(C(F)(F)F)nn(C)c2Cl)cc1	4	.	.	0	-1	.
CSCC[C@H](NC(=O)OC(C)(C)C)C(=O)NN=Cc1cc2ccc(C)cc2nc1Cl	-72	.	.	.	.	.
CCCCCCC(=O)NN=C1CCCc2ccccc21	1	.	.	.	.	.
CC1(C)Cc2ccccc2C(c2cc3ccccc3oc2=O)=N1	36*	0	-5	0	3	-4
O=C(COC(=O)c1ccc([N+](=O)[O-])s1)Nc1ccccc1	60*	-2	-8	0	74*	36
O=C1C2C3CCCC3=C3CCCC3C2C(=O)N1c1ccc(F)cc1 (centres undefined)	32*	7	3	0	4	53*
COc1ccc(NC(=O)/C=C/c2c(Cl)nc3ccccn23)cc1	37*	-3	-9	1	-5	9
CCC(=O)N(C)/C=C1\Sc2ccccc2C1=O	4	12	-4	0	-3	.
O=C(CNC(=O)c1cccc(Br)c1)NN=Cc1cccs1	2	.	.	.	.	.
O=C(NC1CCCCC1)C(c1ccncc1)N(Cc1ccc(F)cc1)C(=O)c1ccccn1 (centres undefined)	3	0	2	0	-1	.
O=C(CON=Cc1cccc([N+](=O)[O-])c1)NC1CCCCCC1	-1	.	.	.	.	.
O=C1C=C(Nc2ccccc2O)c2ccccc2C1=O	81*	3	15	12*	22*	85*
c1ccc(Cn2ncc3c(Nc4ccccc4)ncnc32)cc1	1	1	-1	0	1	.
CCN1C(=O)/C(=C/C=C2/CCCN2C)OC1=S	29*	-3	-7	0	6	36
Oc1ccc(C=NNC(=S)NCC2CCCO2)cc1 (centres undefined)	8	.	.	.	.	.
O=S(=O)(NCCC1=CCCCC1)c1cccc(S(=O)(=O)N2CCOCC2)c1	58*	-9	-9	0	1	59*
N#Cc1cccc(NC(=O)CSc2nnc(-c3n[nH]c4ccccc34)o2)c1	.	-6	3	0	1	.
O=[N+]([O-])c1ccc(N=Nc2ccc(O)cc2O)cc1	25*	-2	6	-1	12	46
CCCCC(=O)Nc1cccc(C(=O)NN=Cc2ccc(OC)cc2OC)c1	0	.	.	.	.	.
CCOc1ccc(/C=C2/SC(=S)N(C(C(=O)O)c3ccccc3)C2=O)cc1OCC (centres undefined)	51*	9	-2	0	.	12
OCC[C@@H]1C[C@H](O)[C@@H](O)[C@@]2(Cc3ccccc3CCO2)O1	0	3	7	0	0	.
CC(C)n1c(N=Cc2ccccc2O)nc2ccccc21	0	.	.	.	.	.
CCN1/C(=C/C=C/C=C/c2sc3ccccc3[n+]2CC)Sc2ccccc21	.	.	.	.	0	.
O=C1C(N2CCOCC2)=C(n2nnc3ccccc32)C(=O)c2ccccc21	72*	-13	4	2	81*	88*
COc1cc([N+](=O)[O-])ccc1-c1ccc(/C=C2\C(=O)ON=C2c2ccccc2)o1	34*	-4	-2	0	.	18
SMILES	UCH37 DUB inh	PKA-R2B act	PKA-R1A activ	aDG glyco up	Fh CTSL1 inh	UCH37 reconfirm
Cc1[nH]n(-c2ccccc2)c(=O)c1Sc1ccc(Cl)cc1	4	8	5	0	1	.
CCOC(=O)/C(C#N)=C\C=C1C=CN(C)C=C1	.	-5	2	0	9	33
CC(C)c1ccc(S(=O)(=O)N=C2C=C(Sc3ncn[nH]3)C(=O)c3ccccc32)cc1	67*	.	.	.	.	62*
CC(C)[n+]1ccn(C2=C([O-])c3ccccc3C(=O)/C2=N\S(=O)(=O)c2ccccc2)c1	39*	-8	1	0	6	23
COC(=O)COc1ccc(S(=O)(=O)Nc2ccc(C(N)=O)cc2)cc1C	3	-4	-2	0	-2	.
Cn1c(SC(C(=O)Nc2ccc(F)cc2)c2ccccc2)nc2ccccc21 (centres undefined)	45*	-11	3	0	1	-5
CCOC(=O)NN=C(c1ccccc1)C1CCCCC1	2	.	.	.	.	.
Cc1nn(-c2ccccc2)c(C)c1/C=C1\C(=O)N(C)C(=S)N1C	5	-11	-10	0	0	.
c1ccc(NN=C(Cc2nc3ccccc3[nH]2)c2ccccc2)cc1	2	.	.	.	.	.
CCN1/C(=C/C=C/C=C/C=C/c2sc3ccccc3[n+]2CC)Sc2ccccc21	54*	2	-1	3	3	69*
CCOc1cccc(C=NNC(=S)Nc2ccccc2[N+](=O)[O-])c1O	49*	.	.	.	.	14
CCN1CCN(S(=O)(=O)c2ccc(Br)s2)CC1	1	3	-11	0	-4	.
Cc1ccc(C(C[N+](=O)[O-])c2c(C)[nH]n(-c3ccccc3)c2=O)cc1 (centres undefined)	53*	0	-9	0	31*	4
CCC(=O)N(C1=C(NC)C(=O)c2ccccc2C1=O)C(C)C	33*	-2	9	1	6	42
COc1ccc(OCc2cc(-c3ccc(Cl)cc3)no2)cc1	1	3	-2	0	1	.
CCCC[n+]1ccn(C2=C([O-])c3ccccc3C(=O)/C2=N\S(=O)(=O)c2ccccc2)c1	41*	-10	18	3	9	32
CON=C(CS(=O)Cc1ccc(Cl)cc1)c1ccc(Cl)cc1 (centres undefined)	-1	.	.	.	.	.
CC(=O)N1C(=O)/C(=C2\SC(=S)N(c3c(C)n(C)n(-c4ccccc4)c3=O)C2=O)c2ccccc21	25*	-4	-13	0	9	45
Cc1ccc(N2CC(C(=O)NCCC3=CCCCC3)CC2=O)cc1 (centres undefined)	41*	5	-3	0	-4	55*
Cc1ccc(NC(=O)CN2C(=O)S/C(=C/c3ccc(O)c([N+](=O)[O-])c3)C2=O)cc1C	28*	3	8	0	.	48
O=C1C=C(NCc2ccccc2)c2ccccc2C1=O	53*	-2	-1	8.7*	.	12
O=C1C(Nc2cccc(O)c2)=C(N2CCCCC2)C(=O)c2ccccc21	31*	-9	-14	4	86*	35
COC(=O)C1=C(C(=O)OC)[C@@H]2N(C)c3ccccc3[C@@]23C[C@@H](C(=O)OC)N(C(=O)CC(C)C)C3=N1	42*	-1	-13	0	1	2
O=[N+]([O-])c1cc(Cl)cc(C=NNc2ccccn2)c1O	1	.	.	.	.	.
CC(=O)N(N=C1Sc2ccccc2C1=O)c1ccccc1	31*	.	.	.	.	19

High-throughput results as filed in PubChem BioAssay.
